# The source made the active and inactive calls. The rule behind the calls is not given here.
# Assays:
# Assay type in all cases: functional
# [1] = test system: Radical scavenging activity; test: Antioxidant activity assessed as DPPH radical scavenging activity after 20 min
# Procedure, shortened: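 Percent antiradical activity = (1 − sample/blank absorbance)×100; IC25 from logarithmic regression over 5–6 concentrations; highest concentration tested 400 µM.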
# [2] = Antioxidant activity in BALB/c mouse BM cells assessed as inhibition of ROS production; settings: Bone marrow cell
# Procedure, shortened: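 Whole bone marrow cells flushed from tibias and femurs with phenol red-free HBSS pH 7.4, strained through 70 µm, 1 × 10^6 cells/mL. L-012 (40 µM final) and horseradish peroxidase (8 µg/ml final) added; cells mixed with compound from DMSO stock (1% DMSO final). Luminescence read 60 min every 2 min at 37°C; area under curve gives total signal; IC25 from % inhibition versus log concentration, 5–7 concentrations.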
# [3] = Antioxidant activity assessed as inhibition of superoxide production by xanthine/xanthine oxidase method
# Procedure, shortened: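 Superoxide generated from 500 µM xanthine with 3.75 mU/mL xanthine oxidase in 0.1 M phosphate buffer pH 7.5, detected as reduction of 500 µM NBT to monoformazan at 560 nm, 25°C, as rate of absorbance change. IC25 from rate versus log concentration, 5–7 concentrations, top concentration 50 µM.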
Structure (SMILES),Activity [1],IC25 [2] [µM],IC25 [1] [µM],IC25 [3] [µM],Activity [3]
COc1ccccc1-c1oc2ccccc2c(=O)c1O,inactive,49,–,–,–
O=c1c(O)c(-c2cc(O)c(O)c(O)c2)oc2cc(O)cc(O)c12 [MYRICETIN],–,5.2,41.8,6.8,–
COc1ccc(-c2cc(=O)c3c(O)cc(O[C@@H]4O[C@H](CO[C@@H]5O[C@@H](C)[C@H](O)[C@@H](O)[C@H]5O)[C@@H](O)[C@H](O)[C@H]4O)cc3o2)cc1O,inactive,–,–,–,inactive
C[C@@H]1O[C@@H](O[C@H]2[C@H](Oc3cc(O)c4c(=O)cc(-c5ccc(O)cc5)oc4c3)O[C@H](CO)[C@@H](O)[C@@H]2O)[C@H](O)[C@H](O)[C@H]1O [RHOIFOLIN],–,201,–,7.2,–
COc1ccc(-c2cc(=O)c3c(O)cc(O)cc3o2)cc1 [ACACETIN],inactive,1180,–,16.3,–
CN1CCc2cccc3c2[C@H]1Cc1ccc(O)c(O)c1-3 [APOMORPHINE],–,–,–,16.2,–
O=c1c(O)c(-c2ccc(O)cc2)oc2ccc(O)cc12,–,–,4.5,–,–
COc1cc(-c2cc(=O)c3ccccc3o2)ccc1O,inactive,14.5,–,–,inactive
O=C1CC(c2ccc(O)cc2)Oc2ccccc21 (stereo not given) [4'-HYDROXY-FLAVANONE],inactive,3300,–,–,inactive
COc1cccc2oc(-c3ccc(O)cc3)cc(=O)c12,inactive,1270,–,–,inactive
O=c1c(O)c(-c2ccc(O)cc2)oc2cc(O)ccc12 [RESOKAEMPFEROL],–,23,4.1,48,–
C[C@@H]1O[C@@H](OC[C@H]2O[C@@H](Oc3c(-c4ccc(O)c(O)c4)oc4cc(O)cc(O)c4c3=O)[C@H](O)[C@@H](O)[C@@H]2O)[C@H](O)[C@H](O)[C@H]1O,–,–,12.2,4.5,–
Oc1ccc(/C=C/c2cc(O)cc(O)c2)cc1 [RESVERATROL],–,70,349,–,inactive
O=c1c(O)c(-c2ccc(O)cc2)oc2cc(O)cc(O)c12 [KAEMPFEROL],–,4,22.6,–,inactive
O=C1C[C@@H](c2ccc(O)cc2)Oc2cc(O)cc(O)c21 [NARINGENIN],inactive,551,–,–,inactive
COc1ccc(-c2coc3cc(O)cc(O)c3c2=O)cc1 [BIOCHANIN],inactive,33,–,–,inactive
O=c1cc(-c2ccccc2O)oc2cc(O)cc(O)c12,inactive,5.7,–,–,inactive
O=c1cc(-c2ccccc2)oc2cc(O)cc(O)c12 [CHRYSIN],inactive,4480,–,–,inactive
O=c1c(O)c(-c2ccccc2)oc2cc(O)cc(O)c12 [GALANGIN],–,4.3,86.4,–,inactive
Oc1cc(O)c2c(c1)O[C@H](c1ccc(O)c(O)c1)[C@@H](O)C2 [CIANIDANOL],–,168,33.3,45.8,–

Structure (SMILES),Activity [1],IC25 [2] [µM],IC25 [1] [µM],IC25 [3] [µM],Activity [3]
O=c1cc(-c2ccccc2)oc2cc(O)c(O)c(O)c12 [BAICALEIN],–,10.4,1.5,2.6,–
COc1c(-c2ccccc2)oc2cc(O)ccc2c1=O,inactive,1050,–,–,inactive
COc1ccc2c(=O)cc(-c3ccccc3)oc2c1O,inactive,3.1,–,–,inactive
COc1c(-c2ccc(O)c(O)c2)oc2cc(O)cc(O)c2c1=O [3-O-METHYLQUERCETIN],–,58,5.9,3.6,–
O=c1cc(-c2ccccc2O)oc2c(O)c(O)ccc12,–,0.52,2.1,1.2,–
COc1ccc(C2CC(=O)c3c(O)cc(O[C@@H]4O[C@H](CO[C@@H]5O[C@@H](C)[C@H](O)[C@@H](O)[C@H]5O)[C@@H](O)[C@H](O)[C@H]4O)cc3O2)cc1O (stereo not given in full),inactive,–,–,–,inactive
COc1cc([C@@H]2Oc3cc([C@@H]4Oc5cc(O)cc(O)c5C(=O)[C@H]4O)ccc3O[C@H]2CO)ccc1O,–,140,61.4,7.7,–
O=c1cc(-c2cccc(O)c2O)oc2ccccc12,–,–,0.5,–,–
COc1ccc([C@@H]2CC(=O)c3c(O)cc(O)cc3O2)cc1O [HESPERETIN],–,647,83,–,inactive
O=C1CC(c2ccccc2O)Oc2ccccc21 (stereo not given) [2'-HYDROXY-FLAVANONE],inactive,5620,–,–,inactive
COc1ccc(-c2oc3ccc(C)cc3c(=O)c2O)cc1OC,–,–,89,–,–
COc1cc(O)c2c(=O)cc(-c3ccccc3)oc2c1 [TECHTOCHRYSIN],inactive,160,–,–,inactive
O=c1cc(-c2cccc(O)c2)oc2c(O)c(O)ccc12,–,0.8,2.7,2.4,–
O=c1c(O)c(-c2ccc(O)c(O)c2)oc2cc(O)cc(O)c12 [QUERCETIN],–,3.5,8.1,3,–
O=c1c(O)c(-c2ccc(O)c(O)c2)oc2ccccc12,–,1.75,0.7,0.68,–
O=c1cc(-c2ccc(O)cc2)oc2cc(O)cc(O)c12 [APIGENIN],inactive,113,–,–,inactive
O=c1c(O)c(-c2ccc(O)c(O)c2)oc2cc(O)ccc12 [FISETIN],–,31,7.9,2.7,–
O=c1cc(-c2ccc(O)c(O)c2)oc2cccc(O)c12,–,–,1.5,–,–
O=c1cc(-c2ccc(O)c(O)c2)oc2cc(O)cc(O)c12 [LUTEOLIN],–,13.7,12.1,6.9,–
O=C(CCc1ccc(O)cc1)c1c(O)cc(O)cc1O [PHLORETIN],inactive,300,–,–,inactive
